ChEMBL document CHEMBL4689842, “EUbOPEN Chemogenomics Library wave 1” (2021)
Where “and” joins values, the source holds several entries; their conditions need not be identical. Identical values can stand only once.

System: U2OS
Experiment: Multiplex assay against U2OS
Assay type: toxicity, cell-based
Conditions: human
Procedure, shortened: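 Live cells carried four stains from seeding: Hoechst33342, BioTracker Green Microtubule Cytoskeleton Dye, MitoTracker Red and Annexin V Alexa Fluor 680. They were imaged on a CQ1 microscope at 37°C and 5% CO2 after compound addition. Using CellPathfinder machine-learning gating, cells were split into Hoechst high-intensity objects or normal cells, normal cells into healthy, pyknosed or fragmented nuclei, and pyknosed cells into mitotic or apoptotic; tubulin, mitochondrial-mass and membrane-permeability phenotypes are per cents of healthy-nucleus cells.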

[1] = 12 h, 1 µM, compound concentration 1 uM, replicate 1
[2] = 12 h, 1 µM, compound concentration 1 uM, replicate 2
[3] = 12 h, 10 µM, compound concentration 10 uM, replicate 1
[4] = 12 h, 10 µM, compound concentration 10 uM, replicate 2
[5] = 24 h, 1 µM, compound concentration 1 uM, replicate 1
[6] = 24 h, 1 µM, compound concentration 1 uM, replicate 2
[7] = 24 h, 10 µM, compound concentration 10 uM, replicate 1
[8] = 24 h, 10 µM, compound concentration 10 uM, replicate 2
[9] = 48 h, 1 µM, compound concentration 1 uM, replicate 1
[10] = 48 h, 1 µM, compound concentration 1 uM, replicate 2
[11] = 48 h, 10 µM, compound concentration 10 uM, replicate 1
[12] = 48 h, 10 µM, compound concentration 10 uM, replicate 2

Nc1c(C(=O)NCc2ccc(C(=O)NCCCC3CCCCC3)cc2)cnn1-c1ccccc1 [SR-318]
Population Apoptotic (%) [1]: 42% and 23% and 30%
Population Fragmented Nuclei (%) [1]: 5% and 10% and 6%
Population Healthy Nuclei (%) [1]: 85% and 78% and 81%
Population Hoechst High Intensity Objects (%) [1]: 3%
Population Membrane Permeable-Phenotype (%) [1]: 4% and 3%
Population Mitochondria Different-Phenotype (%) [1]: 9% and 6%
Population Mitotic Cells (%) [1]: 57% and 76% and 69%
Population Normal (%) [1]: 96%
Population Pyknosed Nuclei (%) [1]: 9% and 10% and 12%
Population Tubulin-Different-Phenotype (%) [1]: 52% and 44%
Total Cell Count [1]: 171 and 322 and 200
Population Fragmented Nuclei (%) [2]: 9% and 3%
Population Healthy Nuclei (%) [2]: 83% and 75% and 91%
Population Membrane Permeable-Phenotype (%) [2]: 6% and 5%
Population Mitochondria Different-Phenotype (%) [2]: 8%
Population Mitotic Cells (%) [2]: 50% and 87% and 100%
Population Normal (%) [2]: 95% and 73%
Population Tubulin-Different-Phenotype (%) [2]: 19% and 25% and 11%
Total Cell Count [2]: 63 and 91 and 118
Population Apoptotic (%) [3]: 61% and 58% and 42%
Population Fragmented Nuclei (%) [3]: 6% and 14% and 11%
Population Healthy Nuclei (%) [3]: 74% and 65% and 67%
Population Hoechst High Intensity Objects (%) [3]: 2% and 8% and 5%
Population Membrane Permeable-Phenotype (%) [3]: 8% and 5% and 2%
Population Mitochondria Different-Phenotype (%) [3]: 57% and 50% and 60%
Population Mitotic Cells (%) [3]: 38% and 41% and 57%
Population Normal (%) [3]: 97% and 91% and 94%
Population Pyknosed Nuclei (%) [3]: 18% and 20% and 21%
Population Tubulin-Different-Phenotype (%) [3]: 39% and 47% and 40%
Total Cell Count [3]: 186 and 329 and 402
Population Apoptotic (%) [4]: 45% and 22% and 33%
Population Fragmented Nuclei (%) [4]: 17% and 15% and 12%
Population Healthy Nuclei (%) [4]: 69% and 58% and 72%
Population Hoechst High Intensity Objects (%) [4]: 7% and 1% and 10%
Population Membrane Permeable-Phenotype (%) [4]: 10% and 7% and 3%
Population Mitochondria Different-Phenotype (%) [4]: 55% and 51%
Population Mitotic Cells (%) [4]: 54% and 77% and 66%
Population Normal (%) [4]: 92% and 98% and 89%
Population Pyknosed Nuclei (%) [4]: 13% and 25% and 15%
Population Tubulin-Different-Phenotype (%) [4]: 50% and 56% and 67%
Total Cell Count [4]: 71 and 90 and 91
Population Apoptotic (%) [5]: 35% and 34% and 21%
Population Fragmented Nuclei (%) [5]: 5% and 8%
Population Healthy Nuclei (%) [5]: 85%
Population Hoechst High Intensity Objects (%) [5]: 0% and 3%
Population Membrane Permeable-Phenotype (%) [5]: 1% and 4% and 2%
Population Mitochondria Different-Phenotype (%) [5]: 5% and 6% and 8%
Population Mitotic Cells (%) [5]: 64% and 65% and 78%
Population Normal (%) [5]: 99% and 96%
Population Pyknosed Nuclei (%) [5]: 9% and 10%
Population Tubulin-Different-Phenotype (%) [5]: 59% and 20% and 47%
Total Cell Count [5]: 185 and 423 and 237
Population Apoptotic (%) [6]: 25%
Population Fragmented Nuclei (%) [6]: 6% and 3% and 4%
Population Healthy Nuclei (%) [6]: 80% and 84% and 75%
Population Membrane Permeable-Phenotype (%) [6]: 8% and 5%
Population Mitochondria Different-Phenotype (%) [6]: 13% and 12% and 7%
Population Mitotic Cells (%) [6]: 75%
Population Normal (%) [6]: 94% and 97% and 77%
Population Pyknosed Nuclei (%) [6]: 13% and 11% and 19%
Population Tubulin-Different-Phenotype (%) [6]: 22% and 14% and 23%
Total Cell Count [6]: 67 and 130 and 97
Population Apoptotic (%) [7]: 55% and 58% and 61%
Population Fragmented Nuclei (%) [7]: 12% and 5%
Population Healthy Nuclei (%) [7]: 67% and 74% and 61%
Population Hoechst High Intensity Objects (%) [7]: 8% and 4%
Population Membrane Permeable-Phenotype (%) [7]: 4% and 2% and 0%
Population Mitochondria Different-Phenotype (%) [7]: 55% and 53% and 63%
Population Mitotic Cells (%) [7]: 44% and 41% and 38%
Population Normal (%) [7]: 91% and 95%
Population Pyknosed Nuclei (%) [7]: 19%
Population Tubulin-Different-Phenotype (%) [7]: 36% and 24%
Total Cell Count [7]: 409 and 192 and 426
Population Apoptotic (%) [8]: 28% and 44% and 46%
Population Fragmented Nuclei (%) [8]: 13% and 17% and 14%
Population Healthy Nuclei (%) [8]: 65% and 62% and 66%
Population Hoechst High Intensity Objects (%) [8]: 1% and 7%
Population Membrane Permeable-Phenotype (%) [8]: 9% and 7% and 3%
Population Mitochondria Different-Phenotype (%) [8]: 58% and 57% and 66%
Population Mitotic Cells (%) [8]: 71% and 55% and 53%
Population Normal (%) [8]: 98% and 92%
Population Pyknosed Nuclei (%) [8]: 21% and 20% and 18%
Population Tubulin-Different-Phenotype (%) [8]: 41% and 30% and 61%
Total Cell Count [8]: 104 and 67 and 97
Population Apoptotic (%) [9]: 44% and 47% and 55%
Population Fragmented Nuclei (%) [9]: 3% and 8%
Population Healthy Nuclei (%) [9]: 87% and 83%
Population Hoechst High Intensity Objects (%) [9]: 0% and 2%
Population Membrane Permeable-Phenotype (%) [9]: 2% and 1%
Population Mitochondria Different-Phenotype (%) [9]: 5% and 8% and 7%
Population Mitotic Cells (%) [9]: 55% and 52% and 44%
Population Normal (%) [9]: 99% and 97%
Population Pyknosed Nuclei (%) [9]: 8% and 9% and 7%
Population Tubulin-Different-Phenotype (%) [9]: 69% and 56% and 24%
Total Cell Count [9]: 247 and 369 and 658
Population Apoptotic (%) [10]: 28% and 40% and 26%
Population Fragmented Nuclei (%) [10]: 7% and 5% and 2%
Population Healthy Nuclei (%) [10]: 86% and 84%
Population Membrane Permeable-Phenotype (%) [10]: 10% and 9% and 3%
Population Mitochondria Different-Phenotype (%) [10]: 14% and 9%
Population Mitotic Cells (%) [10]: 71% and 60% and 73%
Population Normal (%) [10]: 95% and 98% and 83%
Population Pyknosed Nuclei (%) [10]: 5% and 6% and 13%
Population Tubulin-Different-Phenotype (%) [10]: 28% and 20% and 25%
Total Cell Count [10]: 93 and 175 and 144
Population Apoptotic (%) [11]: 70% and 73% and 60%
Population Fragmented Nuclei (%) [11]: 7%
Population Healthy Nuclei (%) [11]: 76% and 61%
Population Hoechst High Intensity Objects (%) [11]: 2% and 4%
Population Membrane Permeable-Phenotype (%) [11]: 2% and 0%
Population Mitochondria Different-Phenotype (%) [11]: 35% and 32% and 47%
Population Mitotic Cells (%) [11]: 29% and 26% and 40%
Population Normal (%) [11]: 97% and 95%
Population Pyknosed Nuclei (%) [11]: 16% and 23% and 22%
Population Tubulin-Different-Phenotype (%) [11]: 17% and 9% and 25%
Total Cell Count [11]: 234 and 596 and 634
Population Apoptotic (%) [12]: 35% and 38% and 33%
Population Fragmented Nuclei (%) [12]: 15% and 14% and 12%
Population Healthy Nuclei (%) [12]: 68% and 60%
Population Hoechst High Intensity Objects (%) [12]: 7% and 3%
Population Membrane Permeable-Phenotype (%) [12]: 6% and 18% and 17%
Population Mitochondria Different-Phenotype (%) [12]: 52% and 40% and 44%
Population Mitotic Cells (%) [12]: 64% and 61% and 66%
Population Normal (%) [12]: 92% and 96%
Population Pyknosed Nuclei (%) [12]: 15% and 17% and 28%
Population Tubulin-Different-Phenotype (%) [12]: 32% and 26% and 31%
Total Cell Count [12]: 113 and 78 and 158
